Laboratory results as given in article PMC5034805 (Journal of Clinical Pharmacology, 2015).
“Also recorded” adds a separate entry of the source. Where two headings read alike, the source gives them in different places.

Columns and labels:
P‐glycoprotein (P‐gp) = details: in vitro; cited from earlier work
[1] = Safety evaluation in the ketoconazole interaction study; assay type: in vivo, human (patients with advanced cancer)
CYP2B6 = details: at plasma concentrations that are effective; cited from earlier work
[2] = patients with CTCL or PTCL; cited from earlier work
CYP enzymes = details: at plasma concentrations that are effective; cited from earlier work
α1‐acid‐glycoprotein = details: primarily to α1-acid-glycoprotein; cited from earlier work
CYP3A4 = details: at plasma concentrations that are effective; cited from earlier work
[3] = Ketoconazole drug–drug interaction study: romidepsin plasma pharmacokinetics; assay type: in vivo, human (patients with advanced cancer)
BCRP = details: in vitro; cited from earlier work
CYP1A1 = details: at plasma concentrations that are effective; cited from earlier work
[4] = Rifampin drug–drug interaction study: romidepsin plasma pharmacokinetics; assay type: in vivo, human (patients with advanced cancer)
[5] = Safety evaluation in the rifampin interaction study; assay type: in vivo, human (patients with advanced cancer); details: in two patients; romidepsin 14 mg/m^2 with rifampin 600 mg
How it was run: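 Antiemetic prophylaxis; K or Mg supplemented below 3.8 or 0.85 mmol/L. Monitoring through closeout (days 15–20): AE type, severity and relatedness, examinations, vital signs, ECGs, concomitant medications, clinical labs. Summarised descriptively.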

hepatocytes = details: cited from earlier work
[6] = cited from earlier work
CYP3A = details: strong inhibitor of CYP3A; cited from earlier work
[7] = coadministration with ketoconazole vs alone
[8] = human, plasma, intravenous, 8 mg/m2
[9] = coadministration with rifampin 600 mg vs alone
[10] = human, plasma, intravenous, 14 mg/m2

For C/C=C1\NC(=O)[C@H]2CSSCC/C=C/[C@H](CC(=O)N[C@H](C(C)C)C(=O)N2)OC(=O)[C@H](C(C)C)NC1=O [Romidepsin], the “Substrate of the efflux transporter P-glycoprotein (P-gp)” value (P‐glycoprotein (P‐gp)) is listed as “substrate”, the “Deaths during the treatment period” value ([1]; romidepsin 8 mg/m^2 with ketoconazole 400 mg) is listed as “No deaths” and the “Induction of CYP2B6” value (CYP2B6) is listed as “nor is it an inducer”. For the same molecule, the “Effect of polymorphic variants of CYP3A on systemic exposure” value [2] was “did not affect”, the “Inhibition of CYP enzymes” value (CYP enzymes) was “does not inhibit” and the Protein binding (α1‐acid‐glycoprotein) was “highly protein bound”. For the same molecule, the “Induction of CYP3A4” value (CYP3A4) was “nor is it an inducer”, the “Increase of mean romidepsin Cmax” value ([3]; coadministration with ketoconazole 400 mg vs alone) was ~10% and the “Change of romidepsin clearance” value [3, 7] was “decreased”. For the same molecule, the “Change of romidepsin volume of distribution” value [3, 7] was “decreased”, the Tmax [3, 8] was 3.5 h and the Vd [3, 8] was 236 L. The clearance [3, 8] was 282 mL/min, the half-life [3, 8] was 582 min and the AUC(0-inf) ([3]; human, plasma, iv, 8 mg/m^2) was 915 ng·h/mL. For the same molecule, the Cmax ([3]; human, plasma, iv, 8 mg/m^2) was 229 ng/mL, the “Median Difference of Tmax” value ([3]; romidepsin + ketoconazole vs romidepsin alone, Hodges-Lehmann estimate) was 0 and the “Substrate of BCRP” value (BCRP) was “not a substrate”. For the same molecule, the “Induction of CYP1A1” value (CYP1A1) was “nor is it an inducer”, the “Decrease of romidepsin clearance” value [4, 9] was “approximately 44%” and the “Decrease of romidepsin volume of distribution” value [4, 9] was ~52%. The “Increase of mean romidepsin Cmax” value [4, 9] was ~60%, the Tmax [4, 10] was 2.98 h and the Vd [4, 10] was 162 L. The clearance [4, 10] was 193 mL/min, the half-life [4, 10] was 582 min and the AUC(0-inf) ([4]; human, plasma, iv, 14 mg/m^2) was 2230 ng·h/mL. The Cmax ([4]; human, plasma, iv, 14 mg/m^2) was 571 ng/mL, the “Treatment-emergent SAEs” value [5] was 8 and the Uptake into hepatocytes (hepatocytes) was “actively taken up into the liver; also recorded: active process”. For the same molecule, the “Maximal tolerated dose (MTD)” value ([6]; given on days 1, 8, and 15 of a 28-day cycle) was 13.3 mg/m^2, the “Maximal tolerated dose (MTD)” value ([6]; given on days 1 and 5 in a 21-day cycle) was 17.8 mg/m^2 and the Dose-limiting toxicities ([6]; phase 1 dose escalation) was “fatigue, nausea, vomiting, thrombocytopenia (transient and grade 3) and neutropenia”.

For CC(=O)N1CCN(c2ccc(OCC3COC(Cn4ccnc4)(c4ccc(Cl)cc4Cl)O3)cc2)CC1 (centres unmarked) [ketoconazole], the “Increases in liver enzymes AST or ALT” value ([1]; ketoconazole 400 mg daily days 4-8 with romidepsin 8 mg/m^2) is listed as “not observed” and the “Increase of AUC of CYP3A substrates” value (CYP3A) is listed as ≥ 5 fold.
